# SUMO1-SIM PPI: modulators of human SUMO1-mediated protein-protein interactions | 360,000 tested, 0.33% active | AID 602429 | P63165 | inhibition, % at 20 µM | SUMO1 binding to a labelled peptide, TR-FRET, 1 h; in the data active means inhibition above about 37%
# Target sequence (P63165 whole entry, looked up): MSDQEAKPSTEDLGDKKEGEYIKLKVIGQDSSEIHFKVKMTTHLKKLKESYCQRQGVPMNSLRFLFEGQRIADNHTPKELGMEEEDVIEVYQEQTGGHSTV
# Scp1 inh: blocks human Scp-1 phosphatase activity. inhibition, % at 20 µM. Recombinant Scp1, phosphopeptide, malachite green phosphate absorbance. 340,000 tested, 0.88% active. AID 493091;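 active means inhibition above about 50% at 20 µM, limit read from the data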;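 further: plate controls were DMSO wells with enzyme for no effect and wells lacking enzyme for full effect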
# Target sequence (Q9GZU7 76-261 limits assumed): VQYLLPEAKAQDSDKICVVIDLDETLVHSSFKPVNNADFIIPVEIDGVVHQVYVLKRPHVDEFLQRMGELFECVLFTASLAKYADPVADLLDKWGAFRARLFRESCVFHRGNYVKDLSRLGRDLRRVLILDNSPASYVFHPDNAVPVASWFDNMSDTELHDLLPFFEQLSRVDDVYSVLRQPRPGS
#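 Test system: SCP-1 phosphatase catalytic domain, residues 76-261 | Compound dosing: One concentration, 20 µM, with 1.0% DMSO | Schedule: 45 min room-temperature reaction, 5 min colour, 30 min stabiliser | Detection: Absorbance at 630 nm | Read-out basis: % inhibition of SCP-1 phosphate liberation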
# LMPTP inh: LMPTP (human) inhibition; recombinant LMPTP-A, OMFP fluorogenic substrate, fluorescence intensity; P24666; AID 651560; inhibition, % at 20 µM; 360,000 tested, 0.22% active;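 active means compounds that cut the enzyme signal by at least half of the control window in the single-dose screen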;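 further: plate controls were DMSO wells with enzyme plus substrate for no effect and substrate without enzyme for full effect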
# Target sequence (P24666 whole entry, looked up): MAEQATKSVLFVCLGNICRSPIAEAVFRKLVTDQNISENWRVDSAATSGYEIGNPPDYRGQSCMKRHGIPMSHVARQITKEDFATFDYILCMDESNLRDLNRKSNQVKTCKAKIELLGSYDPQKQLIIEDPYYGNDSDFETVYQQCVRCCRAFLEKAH
#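 material = LMPTP-A | quantity = 0.625 nM enzyme | reagent = OMFP substrate, 400 µM final | buffer or medium = Bis-Tris pH 6.0, DTT, detergent | detection = endpoint fluorescence intensity from OMFP dephosphorylation | dosing = single 20 µM dose | read-out basis = % inhibition relative to no-enzyme and uninhibited control wells | control set = no-enzyme and uninhibited controls | timing = 50 min at room temperature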
# STEP block: STEP (human) phosphatase inhibition | P54829 | recombinant STEP, OMFP fluorogenic substrate, fluorescence | 360,000 tested, 0.25% active | inhibition, % at 20 µM;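 active means inhibition at 20 µM, scaled per plate between control wells, above about 37%, limit read from the data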;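 further: 0% = DMSO with enzyme and substrate and 100% = substrate only without enzyme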
#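 Material: STEP (striatal-enriched tyrosine phosphatase) enzyme, cell-free; Compound dosing: 20 µM single dose in 1% DMSO; Technique: fluorescence read at 480 nm ex / 540 nm em; Times: reaction 20 min, ambient temperature; Medium: 50 mM Bis-Tris pH 6.0 with 2.5 mM DTT and 0.005% Tween 20; Also added: OMFP at 25 µM.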
# NadD block: NadD (S. aureus) enzyme inhibition | purified NadD enzyme, colorimetric absorbance read-out | inhibition, % at 20 µM | 360,000 tested, 0.78% active | AID 602399; in the data active means inhibition above about 26%
# DNMT1 block: DNMT1 (human) enzyme inhibition. inhibition (reported as % activation of signal), % at 10 µM. AID 588458. DNMT1 molecular beacon, Hinp1I cleavage, fluorescence. 360,000 tested, 0.83% active. P26358; in the data active means inhibition above about 50%
# Scp1 confirm: Scp-1 (human) inhibition, single-dose confirmed; shares compounds with Scp1 inh; recombinant SCP-1 catalytic domain, phosphate release, malachite green absorbance; inhibition, % at 20 µM; 2,500 tested, 61% active;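 further: plate controls were DMSO with enzyme for no effect and buffer wells lacking enzyme for full effect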
# Scp-1 MG ctr: counter-screen for Scp-1 inhibitors: colorimetric interference; shares compounds with Scp1 inh; Colorimetric interference counterscreen, malachite green absorbance 630 nm; apparent inhibition (interference), % at 20 µM; 2,500 tested, under 10 active; AID 540313;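 further: compounds added after enzyme reaction finished so only phosphate colour detection is probed; plate controls were DMSO wells with completed Scp-1 reaction for no effect and substrate wells lacking enzyme for full effect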
# Scp1 DSF: validation of human Scp-1 inhibitors by thermal shift binding. shares compounds with Scp1 inh. Recombinant SCP1, Sypro Orange thermal shift Tm. thermal shift relative to vanadate control, % at 40 µM. 1,500 tested, 25% active. AID 540329;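 active means substances whose mean melting-temperature shift, as a percentage of the reference inhibitor's shift, reaches about 5.3%, limit read from the data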;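 further: 0% = Tm of DMSO wells and 100% = Tm with sodium orthovanadate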
# DNMT1 confirm: confirmation of human DNMT1 inhibitors | DNMT1 molecular beacon HinP1I cleavage, fluorescence | 2,300 tested, 8% active | inhibition, % at 10 µM | shares compounds with DNMT1 block;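 active means average inhibition of at least 30% in the single-concentration confirmation test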
# Beacon interf: shows spectral interference in the DNMT1 beacon assay. 2,300 tested, 1% active. AID 602387. DNMT1 molecular beacon spectral interference counterscreen, fluorescence 485/520. shares compounds with DNMT1 block. activation (fluorescence interference), % at 10 µM;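 active means activation of at least 30% at 10 µM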;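 further: DNMT1 catalytic domain with a HinP1I cleavage step and a FAM/dabcyl DNA beacon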
# STEP inh conf: confirmation of human STEP phosphatase inhibitors; shares compounds with STEP block; recombinant STEP, OMFP fluorogenic substrate, fluorescence; inhibition, % at 20 µM; 520 tested, 32% active; AID 623866; call rule not given here;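 further: 0% = enzyme with substrate plus DMSO and 100% = substrate without enzyme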
# * marks the source's active call; other numbers are inactive results; . = no result given. A selection: hits, their analogues and other compounds. The true share with any hit is near 2.4%.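 How the source made its calls, unless noted: active means inhibition of at least 30% at 20 µM; inactive means the rest.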
SMILES,SUMO1-SIM PPI,Scp1 inh,LMPTP inh,STEP block,NadD block,DNMT1 block,Scp1 confirm,Scp-1 MG ctr,Scp1 DSF,DNMT1 confirm,Beacon interf,STEP inh conf
Cc1nc2cc(-c3ccc(Br)cc3)[nH]n2c(=O)c1Cl,12,96*,38,97*,5,7,20,-7,.,.,.,1
N#C/C(=C\c1ccc(OC(=O)c2ccc(Br)s2)cc1)c1nc2ccccc2[nH]1,3,101*,2,57*,30,82*,52*,0,5.5*,5,-6,26
Cc1nnc(SCC(=O)N2c3ccccc3CC2C)[nH]c1=O (stereo unspecified),4,-5,0,1,2,-1,.,.,.,.,.,.
N#C/C(=C\c1ccc(OC(=O)c2ccc(Cl)s2)cc1)c1nc2ccccc2[nH]1,4,99*,46,71*,22,83*,74*,-10,-3,7,-5,25*
O=C(O)c1ccc2c(c1)C(=O)N(c1cccc(-c3nc4ccccc4s3)c1)C2=O,-5,93*,4,81*,9,1,86*,-6,5.4*,.,.,47*
O=C(Oc1ccc(/C=N/NC(=O)c2ccccc2F)cc1)c1ccccc1,2,-2,1,3,2,5,.,.,.,.,.,.
COc1ccc2cc(C(=O)Nc3ccc(Cl)cc3)sc(=O)c2c1OC,-2,92*,1,59*,-3,57*,65*,-13,-9,14,0,27
Cc1cc(C(=O)N/N=C/c2ccc(-c3cccc(Cl)c3Cl)o2)n[nH]1,0,61*,49,61*,13,52*,88*,-5,2,17,3,0
O=C(Cn1nnc(-c2ccc(NC(=O)c3ccccc3F)cc2)n1)NCc1ccc(F)cc1,6,52*,39,65*,4,77*,68*,-15,8.1*,1,-4,20
O=S(=O)(Nc1ccccc1)c1cccc2nsnc12,-14,78*,58*,84*,-1,44,59*,-11,-16,.,.,40*
COc1ccc(CNC(=O)CN(C)S(=O)(=O)c2ccc3c(c2)n(C)c(=O)c(=O)n3C)cc1,5,-6,-1,0,0,0,-8,-12,.,.,.,.
Cc1ccc(S(=O)(=O)CCC(=O)OCC(=O)Nc2ccc(N3CCOCC3)cc2)cc1,0,-4,0,0,3,0,.,.,.,.,.,.
COc1ccc2cc(C(=O)Nc3ccc(F)cc3)sc(=O)c2c1OC,-4,56*,38,49*,5,12,41*,-22,-15,.,.,14
Cc1cc(Nc2ccc([N+](=O)[O-])cc2)c2ccccc2n1,-23,-7,46,-2,0,-9,.,.,.,.,.,.
CCOc1ccc(N=C2NC(=O)S/C2=C\c2ccc(Cl)cc2)cc1,-4,112*,47,51*,1,84*,41*,-10,-2,0,-6,33
COCC(=O)OCC(=O)N1N=C(c2ccc(Cl)cc2)CC1c1ccco1 (stereo unspecified),-8,-4,-1,-3,-4,4,.,.,.,.,.,.
Cc1ccnc(NC(=O)CCc2c[nH]c3ccccc23)c1,0,0,-1,-1,-3,-2,.,.,.,.,.,.
O=c1c(C=Nc2ccc(Cl)cc2)c[nH]n1-c1cccc(Cl)n1,-9,102*,62*,79*,2,75*,99*,0,-3,2,-6,2
CC1=NNC(=O)C1CCC(=O)N/N=C/c1ccc(Cl)cc1Cl (stereo unspecified),-3,-8,0,0,-4,0,.,.,.,.,.,.
COc1cc(-c2csc(N3CCOCC3)n2)cc(OC)c1OC,-6,-10,1,-1,0,-2,.,.,.,.,.,.
Cc1cc(N)n(-c2ccc(Oc3ccccc3)c(S(=O)(=O)O)c2)n1,10,75*,7,43*,-2,49,60*,-10,1,0,2,17
O=C(Nc1ccc2oc(-c3ccccc3F)nc2c1)c1ccc([N+](=O)[O-])o1,98*,101*,90*,99*,8,108*,95*,-7,-6,6,-5,16
Cn1c(C(=O)NCc2cccs2)cc2c(=O)n(C)c3ccccc3c21,-11,-4,0,0,-2,4,.,.,.,.,.,.
O=S(=O)(c1ccccc1)N1CCN(Cc2ccc(Cl)cc2)CC1,6,-2,1,0,0,1,.,.,.,.,.,.
O=S(=O)(Nc1ncccn1)c1ccc(NC(=S)N2CCN(Cc3ccc(F)cc3Cl)CC2)cc1,5,-2,0,4,5,-1,.,.,.,.,.,.
SMILES,SUMO1-SIM PPI,Scp1 inh,LMPTP inh,STEP block,NadD block,DNMT1 block,Scp1 confirm,Scp-1 MG ctr,Scp1 DSF,DNMT1 confirm,Beacon interf,STEP inh conf
CCOc1ccc(/C=N/NC(=O)c2cc3c(OC)cccc3[nH]2)cc1,15,79*,25,89*,4,83*,58*,-13,6.4*,4,-3,41*
COc1cccc(N2[C@@H](CC(=O)O)c3ccc(/C=C/C(=O)O)cc3S2(=O)=O)c1,9,70*,8,50*,-4,102*,54*,-15,-2,1,1,36*
O=C(c1ccc([N+](=O)[O-])cc1)c1cc2ccc(O)cc2oc1=O,-29,72*,22,53*,0,1,55*,-5,5.7*,.,.,0
O=C1C2C(C(=O)N1/N=C/c1ccc([N+](=O)[O-])o1)C1C=CC2C12CC2 (stereo unspecified),-14,-2,0,2,0,-1,.,.,.,.,.,.
O=C(N/N=C/c1ccc(Br)s1)c1cccc([N+](=O)[O-])c1,31,99*,91*,94*,6,71*,76*,-14,1,1,0,56*
O=C(N/N=C/c1cccnc1)c1ccc(CN2c3cccc4cccc(c34)S2(=O)=O)cc1,-14,-1,10,-2,6,-6,.,.,.,.,.,.
O=C(O)CSc1ncnc2c1sc1nc(-c3ccccc3)c3c(c12)CCC3,31,78*,2,48*,8,-1,53*,-11,-9,.,.,34
